Results published in ChEMBL document CHEMBL1126882, “Orally active central dopamine and serotonin receptor ligands: 5-, 6-, 7-, and 8-[[trifluoromethyl)sulfonyl]oxy]-2-(di-n-propylamino)tetralins and the formation of active metabolites in vivo” (J Med Chem, 1993).
Activity calls are given as the source filed them. The calls are words filed in the database; no cut-off is given here.

Key:
[1] = Effective dose for half-maximal decrease in the accumulation of 5-hydroxytryptophan (5-HTP) in reserpinized rat brain striatal area by sc administration; format: functional
In short: (§1)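 Male Sprague-Dawley rats (200-300 g) got reserpine 5 mg/kg sc 18 h before. The test drug (saline) was given sc or po (po rats fasted 18 h), with NSD 1015, 30 min before decapitation. DOPA and 5-HTP in limbic, striatal and hemispheral tissue were measured by HPLC-ED. ED50 (half-maximal decrease) was taken from 4-6-dose curves, with deviation estimated graphically from SEM.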

[2] = molecular target: T1, 5-hydroxytryptamine receptor 1A (Rattus norvegicus, UniProt P19327); assay: (§2) Binding affinity against 5-hydroxytryptamine 1A receptor in homogenated rat brain tissue, using by [3H]8-OH-DPAT as radioligand; format: tissue-based
T1 sequence (P19327 whole entry): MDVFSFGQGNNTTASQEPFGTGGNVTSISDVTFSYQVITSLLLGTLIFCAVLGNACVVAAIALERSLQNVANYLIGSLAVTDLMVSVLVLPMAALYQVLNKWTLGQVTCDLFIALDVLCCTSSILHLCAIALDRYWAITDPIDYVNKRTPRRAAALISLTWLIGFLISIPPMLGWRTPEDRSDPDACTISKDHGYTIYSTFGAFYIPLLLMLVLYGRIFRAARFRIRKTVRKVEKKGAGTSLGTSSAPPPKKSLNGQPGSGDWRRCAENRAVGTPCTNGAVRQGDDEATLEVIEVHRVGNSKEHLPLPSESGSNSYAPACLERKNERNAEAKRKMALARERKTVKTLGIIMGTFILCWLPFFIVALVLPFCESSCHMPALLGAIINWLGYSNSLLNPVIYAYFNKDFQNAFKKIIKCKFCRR
In short: (§3)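 Rat brain homogenate was washed and preincubated in 50 mM Tris (pH 8.0) containing NaCl, CaCl2 and MgCl2, plus 10 μM pargyline. It was incubated with 1 nM [3H]-8-OH-DPAT (final) for 15 min at 37 °C, then vacuum-filtered and counted by scintillation. Nonspecific binding was defined with 10 μM 5-HT. Six drug concentrations (10⁻⁴-10⁻⁹ M) were tested, triplicate or single run. IC50 came from a semilog plot with linear regression.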

[3] = molecular target: T2, Dopamine receptor (Rattus norvegicus) (UniProt P25115+P19020+P30729+P18901+P61169); assay: Effective dose for half-maximal decrease in the accumulation of DOPA in reserpinized rat brain striatal area by po administration; format: functional, organism-based; in short: as §1
[4] = molecular target: D(2) dopamine receptor (Rattus norvegicus, UniProt P61169); assay: Binding affinity against dopamine receptor D2 in homogenated rat brain tissue, using by [3H]spiperone as radioligand; format: tissue-based
In short: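 Rat striatal membranes were prepared in 50 mM potassium phosphate (pH 7.4). They were incubated with 0.5 nM [3H]spiperone (3 mg original tissue) for 10 min at 37 °C. Specific binding was defined with 10 μM 6,7-ADTN. Six drug concentrations (10⁻⁴-10⁻⁹ M) were tested, in triplicate or in a single experiment.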

[5] = molecular target: T2, Dopamine receptor (Rattus norvegicus); assay: Effective dose for half-maximal decrease in the accumulation of DOPA in reserpinized rat brain hemispheral area by sc administration; Inactive; format: functional, organism-based; in short: as §1
[6] = molecular target: T2, Dopamine receptor (Rattus norvegicus); assay: Effective dose for half-maximal decrease in the accumulation of DOPA in reserpinized rat brain striatal area by sc administration; Inactive; format: functional, organism-based; in short: as §1
[7] = Effective dose for half-maximal decrease in the accumulation of 5-hydroxytryptophan (5-HTP) in reserpinized rat brain hemispheral area by sc administration; format: functional; in short: as §1
[8] = Effective dose for half-maximal decrease in the accumulation of 5-hydroxytryptophan (5-HTP) in reserpinized rat brain limbic area by sc administration; format: functional; in short: as §1
[9] = molecular target: T2, Dopamine receptor (Rattus norvegicus); assay: Effective dose for half-maximal decrease in the accumulation of DOPA in reserpinized rat brain limbic area by po administration; format: functional, organism-based; in short: as §1
[10] = molecular target: T2, Dopamine receptor (Rattus norvegicus); assay: Effective dose for half-maximal decrease in the accumulation of DOPA in reserpinized rat brain hemispheral area by po administration; Inactive; format: functional, organism-based; in short: as §1
[11] = Effective dose for half-maximal decrease in the accumulation of 5-hydroxytryptophan (5-HTP) in reserpinized rat brain limbic area by po administration; format: functional; in short: as §1
[12] = Effective dose for half-maximal decrease in the accumulation of 5-hydroxytryptophan (5-HTP) in reserpinized rat brain striatal area by po administration; format: functional; in short: as §1
[13] = Effective dose for half-maximal decrease in the accumulation of 5-hydroxytryptophan (5-HTP) in reserpinized rat brain hemispheral area by po administration; format: functional; in short: as §1
[14] = molecular target: T2, Dopamine receptor (Rattus norvegicus); assay: Effective dose for half-maximal decrease in the accumulation of DOPA in reserpinized rat brain limbic area by sc administration; Inactive; format: functional, organism-based; in short: as §1
[15] = molecular target: T2, Dopamine receptor (Rattus norvegicus); assay: Effective dose for half-maximal decrease in the accumulation of DOPA in reserpinized rat brain limbic area by sc administration; format: functional, organism-based; in short: as §1
[16] = organism: Rattus norvegicus; assay: DA agonist induced behavior was charecterised by increased locomotion, sniffing and licking.++ indicates high intensity of behavioral effect; format: functional, organism-based
In short: (§4)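 Male Sprague-Dawley rats (200-300 g) given reserpine 5 mg/kg sc in the neck 18 h before testing. The test compound, in 0.9% saline, was given sc in the neck (n = 4-5). Rats were placed singly in photocell motility meters right after dosing. Counts were recorded over 30 min, alongside gross behavioural observation of 5-HT and DA signs. Statistics: ANOVA with Fischer's PLSD versus reserpine controls.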

[17] = system: Rattus norvegicus; assay: post-synaptic agonistic effects by increase in locomotor activity at the dose of 0.08 umol/kg, sc in reserpinized rat; format: functional; in short: as §4
[18] = molecular target: T2, Dopamine receptor (Rattus norvegicus); assay: Effective dose for half-maximal decrease in the accumulation of DOPA in reserpinized rat brain striatal area by sc administration; format: functional, organism-based; in short: as §1
[19] = system: Rattus norvegicus; assay: Effective dose for half-maximal decrease in the accumulation of 5-hydroxytryptophan (5-HTP) in reserpinized rat brain hemispheral area by po administration; Inactive; format: functional, organism-based; in short: as §1
[20] = system: Rattus norvegicus; assay: Effective dose for half-maximal decrease in the accumulation of 5-hydroxytryptophan (5-HTP) in reserpinized rat brain striatal area by po administration; Inactive; format: functional, organism-based; in short: as §1
[21] = molecular target: T2, Dopamine receptor (Rattus norvegicus); assay: Effective dose for half-maximal decrease in the accumulation of DOPA in reserpinized rat brain hemispheral area by po administration; format: functional, organism-based; in short: as §1
[22] = molecular target: T1, 5-hydroxytryptamine receptor 1A; assay: as §2; format: tissue-based; remark: listed apart in the source
In short: as §3, with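 “pargyline.” for “pargyline. It was incubated with 1 nM [3H]-8-OH-DPAT (final) for 15 min at 37 °C, then vacuum-filtered and counted by scintillation.”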

[23] = system: Rattus norvegicus; assay: Effective dose for half-maximal decrease in the accumulation of 5-hydroxytryptophan (5-HTP) in reserpinized rat brain limbic area by po administration; Inactive; format: functional, organism-based; in short: as §1

D(2) dopamine receptor, sequence (P61169 whole entry): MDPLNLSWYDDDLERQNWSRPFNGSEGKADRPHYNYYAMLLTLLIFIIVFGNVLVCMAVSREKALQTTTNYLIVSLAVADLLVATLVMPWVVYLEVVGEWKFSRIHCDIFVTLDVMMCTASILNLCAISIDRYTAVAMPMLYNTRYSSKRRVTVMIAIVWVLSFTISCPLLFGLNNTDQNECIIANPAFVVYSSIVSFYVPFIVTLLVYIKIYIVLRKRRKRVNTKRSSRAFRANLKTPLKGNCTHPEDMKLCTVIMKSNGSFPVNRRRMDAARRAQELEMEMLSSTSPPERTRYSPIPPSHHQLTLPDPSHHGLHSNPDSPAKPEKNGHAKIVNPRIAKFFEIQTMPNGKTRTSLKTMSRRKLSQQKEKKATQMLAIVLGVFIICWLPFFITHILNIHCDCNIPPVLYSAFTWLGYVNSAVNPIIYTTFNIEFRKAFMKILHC

What does the source list for CCCN(CCC)C1CCc2cccc(OC)c2C1 (stereo not drawn)?
ED50 [1]: 0.3 µmol/kg; Ki [2]: 10 nM; ED50 [3]: 12.5 µmol/kg; Ki [4]: 160 nM; ED50 [5]: inactive; ED50 [6]: inactive; ED50 [7]: 0.2 µmol/kg; ED50 [8]: 0.3 µmol/kg; ED50 [9]: 5.5 µmol/kg; ED50 [10]: inactive; ED50 [11]: 3.2 µmol/kg; ED50 [12]: 3.2 µmol/kg; ED50 [13]: 2.3 µmol/kg; ED50 [14]: inactive

With CCCN(CCC)C1CCc2c(O)cccc2C1 (stereo not drawn) [5-OH-DPAT] as the compound, how does the ED50 [15] read?
The ED50 was 0.01 µmol/kg.

What about the Behavioral observation [16] of the same compound?
Its Behavioral observation is “Active”.

And the ED50 [3]?
Its ED50 is 0.5 µmol/kg.

And the Counts/30 [17]?
The Counts/30 was 60 min.

What about the ED50 [18] of the same compound?
The ED50 was 0.01 µmol/kg.

And the ED50 [19]?
The ED50 was “inactive”.

What about the ED50 [5] of the same compound?
Its ED50 is “inactive”.

What about the ED50 [6] of the same compound?
The ED50 was “inactive”.

And the ED50 [20]?
The ED50 was “inactive”.

And the ED50 [21]?
The ED50 was 4 µmol/kg.

And the ED50 [9]?
Its ED50 is 0.7 µmol/kg.

And the Ki [22]?
Its Ki is 1040 nM.

And the ED50 [23]?
The ED50 was “inactive”.

And the ED50 [14]?
The ED50 was “inactive”.
